The source made the active and inactive calls. The rule behind the calls is not given here.
Assays:
Mus musculus [1] = test: Antinociceptive activity in ip dosed NMRI mouse assessed as inhibition of formalin-induced neuropathic pain after 30 mins; assay type: functional; conditions: 0.5 h
How it was run: (§1)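 NMRI mice dosed ip at UCB Pharma, then tested in the formalin model of neuropathic pain. ED50 in mg/kg read 30 min after administration. Single-dose runs report the percentage protected.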

Mus musculus [2] = test: Anticonvulsant activity in ip dosed NMRI mouse assessed as protection against maximal electroshock-induced seizure after 30 mins; assay type: functional; conditions: 0.5 h
How it was run: (§2)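 Adult male NMRI mice dosed ip (UCB Pharma). MES test run per the Klitgaard procedure. […] Single-dose runs report the percentage of animals protected.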

Mus musculus [3] = test: Anticonvulsant activity in ip dosed NMRI mouse assessed as protection against 6 Hz psychomotor seizure after 30 mins; assay type: functional; conditions: 0.5 h; for minimal effective dose: read-out: MED
How it was run: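 Adult male NMRI mice dosed ip (UCB Pharma). 6 Hz psychomotor seizure model at 44 mA, per Kaminski and co-workers.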

Mus musculus [4] = test: Anticonvulsant activity in ip dosed CF1 mouse assessed as protection against maximal electroshock-induced seizure after 30 mins; assay type: functional; conditions: 0.5 h
How it was run: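 Adult male albino CF-1 (Carworth Farms No. 1) mice dosed ip under the NINDS ASP; maximal electroshock seizure test. For compounds with sufficient activity, a dose-response curve was run at the time of peak effect (hours).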

[5] = Neurotoxicity in ip dosed NMRI mouse assessed as minimal motor impairment after 30 mins; assay type: toxicity, organism-based; conditions: in vivo
How it was run: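 Adult male NMRI mice dosed ip at UCB Pharma. Neurological toxicity was scored on the rotorod test 30 min after dosing.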

Mus musculus [6] = test: Anticonvulsant activity in NMRI mouse assessed as protection against subcutaneous pentylenetetrazol-induced seizure at 30 to 300 mg/kg, ip after 0.5 to 4 hrs; assay type: functional, organism-based
Rattus norvegicus [7] = test: Anticonvulsant activity in po dosed Sprague-Dawley rat assessed as protection against maximal electroshock-induced seizure after 30 mins; assay type: functional; conditions: 0.5 h
[8] = Neurotoxicity in po dosed Sprague-Dawley rat assessed as minimal motor impairment after 30 mins by rotorod test; assay type: toxicity, organism-based; conditions: in vivo
Mus musculus [9] = test: Antinociceptive activity in NMRI mouse assessed as inhibition of formalin-induced neuropathic pain at 83 mg/kg, ip after 30 mins; assay type: functional; parameters: scale not given: the % may be the effect or the level left; conditions: route intraperitoneal; how it was run: as §1
Mus musculus [10] = test: Anticonvulsant activity in ip dosed CF1 mouse assessed as protection against 6 Hz psychomotor seizure after 30 mins; assay type: functional; conditions: 0.5 h
How it was run: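 Adult male albino CF-1 mice dosed ip (NINDS ASP). 6 Hz psychomotor seizure test at 32 mA, per Stables and Kupferberg.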

Mus musculus [11] = species: Mus musculus; test: Protective index, ratio of TD50 for CF1 mouse to ED50 for CF1 mouse by maximal electroshock seizure test; assay type: functional
How it was run: (§3)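 Protective index computed as rotorod (mice) or behavioral (rats) TD50 divided by MES ED50, both in mg/kg in the same species and route.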

Rattus norvegicus [12] = species: Rattus norvegicus; test: Protective index, ratio of TD50 for Sprague-Dawley rat to ED50 for Sprague-Dawley rat by maximal electroshock seizure test; assay type: functional; how it was run: as §3
[13] = Neurotoxicity in ip dosed CF1 mouse assessed as minimal motor impairment after 30 mins; assay type: toxicity, organism-based; conditions: in vivo
Mus musculus [14] = test: Antinociceptive activity in NMRI mouse assessed as inhibition of formalin-induced neuropathic pain at 71 mg/kg, ip after 30 mins; assay type: functional; parameters: scale not given: the % may be the effect or the level left; conditions: route intraperitoneal; how it was run: as §1
Mus musculus [15] = test: Anticonvulsant activity in NMRI mouse assessed as protection against maximal electroshock-induced seizure at 46 mg/kg, ip after 30 mins; assay type: functional; conditions: route intraperitoneal; how it was run: as §2
Mus musculus [16] = test: Antinociceptive activity in NMRI mouse assessed as inhibition of formalin-induced neuropathic pain at 74 mg/kg, ip after 30 mins; assay type: functional; parameters: scale not given: the % may be the effect or the level left; conditions: route intraperitoneal; how it was run: as §1
Mus musculus [17] = species: Mus musculus; test: Protective index, ratio of TD50 for NMRI mouse to ED50 for NMRI mouse formalin-induced neuropathic pain model; assay type: functional
Mus musculus [18] = species: Mus musculus; test: Protective index, ratio of TD50 for NMRI mouse to ED50 for NMRI mouse by maximal electroshock seizure test; assay type: functional; how it was run: as §3

Row | SMILES | ED50 (Mus musculus [1]) [mg/kg] | ED50 (Mus musculus [2]) [mg/kg] | ED50 (Mus musculus [4]) [mg/kg] | TD50 at 0.5 h [5] [mg/kg] | also measured
1 | NC(CN1CCOCC1)C(=O)NCc1ccccc1 (racemic) | 69 | 89 | – | – | ED50 (Mus musculus [3]): > 84 mg/kg
2 | NCC(N)C(=O)NCc1ccccc1 (racemic) | – | > 68 | – | – | –
3 | CC(=O)N[C@@H](C(=O)NCc1ccccc1)C(C)(C)C | – | – | > 300 | > 300 | –
4 | C[C@H](N)C(=O)NCc1ccccc1 | – | – | – | > 300 | Activity (Mus musculus [6]): inactive; ED50 (Rattus norvegicus [7]): > 80 mg/kg; TD50 at 0.5 h [8]: > 80 mg/kg
5 | CN(C)CC(N)C(=O)NCc1ccccc1 (racemic) | 83 | 94 | – | – | ED50 (Mus musculus [3]): > 110 mg/kg; Activity (Mus musculus [9]): 14%
6 | CC(=O)NC(CO)C(=O)NCc1ccccc1 (racemic) | – | – | < 100 | < 300 | –
7 | CC(=O)N[C@@H](C(=O)NCc1ccccc1)C(C)C | – | – | < 100 | > 300 | –
8 | CC(=O)NC(C(=O)NCc1ccccc1)c1cccs1 (stereo unspecified) | – | – | 45 | – | –
9 | CC[C@@H](N)C(=O)NCc1ccccc1 | 22 | 16 | 18 | 80 | minimal effective dose (Mus musculus [3]): 62 mg/kg; ED50 (Mus musculus [10]): 50 mg/kg; Ratio TD50/ED50 (Mus musculus [11]): 4.4; Activity (Mus musculus [6]): inactive; ED50 (Rattus norvegicus [7]): 11 mg/kg; TD50 at 0.5 h [8]: > 500 mg/kg; Ratio TD50/ED50 (Rattus norvegicus [12]): >45
10 | N[C@@H](CO)C(=O)NCc1ccccc1 | > 62 | – | – | – | ED50 (Mus musculus [3]): > 62 mg/kg; TD50 at 0.5 h [13]: > 110 mg/kg
11 | COC[C@@H](NC(C)=O)C(=O)NCc1ccccc1 [LACOSAMIDE] | – | – | – | – | Activity (Mus musculus [6]): inactive; TD50 at 0.5 h [8]: > 500 mg/kg
12 | CC(=O)NC(C(=O)NCc1ccccc1)c1ccccn1 (racemic) | – | – | 11 | – | –
13 | CC(N)C(=O)NCc1ccccc1 (racemic) | – | – | > 100 | > 300 | Activity (Mus musculus [6]): inactive; ED50 (Rattus norvegicus [7]): 14 mg/kg; TD50 at 0.5 h [8]: > 500 mg/kg; Ratio TD50/ED50 (Rattus norvegicus [12]): >36
14 | CCCOCC(N)C(=O)NCc1ccccc1 (racemic) | > 130 | 69 | – | – | ED50 (Mus musculus [3]): > 130 mg/kg
15 | CCCC[C@@H](N)C(=O)NCc1ccccc1 | > 71 | 23 | – | – | ED50 (Mus musculus [3]): 93 mg/kg
16 | COCC(N)C(=O)NCc1ccccc1 (racemic) | – | – | 84 | 290 | –
17 | CCOCC(N)C(=O)NCc1ccccc1 (racemic) | 71 | 73 | – | – | Activity (Mus musculus [14]): 19%; ED50 (Mus musculus [3]): 120 mg/kg; Activity (Mus musculus [6]): inactive
18 | CCC(C)C(N)C(=O)NCc1ccccc1 (racemic) | > 22 | – | – | – | minimal effective dose (Mus musculus [2]; read-out: MED): 46 mg/kg; ED50 (Mus musculus [3]): > 120 mg/kg; Activity (Mus musculus [15]): 100%
19 | CCCC(CCC)C(=O)O [VALPROIC ACID] | – | – | 270 | – | –
20 | C#CCOCC(N)C(=O)NCc1ccccc1 (racemic) | 74 | 46 | – | – | minimal effective dose (Mus musculus [3]): 130 mg/kg; Activity (Mus musculus [16]): 27%; TD50 at 0.5 h [13]: 47 mg/kg
21 | CC(=O)NC(CN)C(=O)NCc1ccccc1 (racemic) | – | – | – | > 100 | –
22 | COC[C@@H](N)C(=O)NCc1ccccc1 | – | – | – | < 30 | TD50 at 0.5 h [13]: > 120 mg/kg; Ratio TD50/ED50 (Mus musculus [17]): >1.8; Activity (Mus musculus [6]): inactive
23 | C=CCOCC(NC(C)=O)C(=O)NCc1ccccc1 (racemic) | – | – | < 30 | < 30 | –
24 | CCC[C@@H](N)C(=O)NCc1ccccc1 | 35 | 21 | – | – | minimal effective dose (Mus musculus [3]): 66 mg/kg; TD50 at 0.5 h [13]: 57 mg/kg; Ratio TD50/ED50 (Mus musculus [18]): 2.8; Ratio TD50/ED50 (Mus musculus [17]): 1.6
25 | CC(=O)N[C@@H](C)C(=O)NCc1ccccc1 | – | – | – | 840 | –
26 | CCC(NC(C)=O)C(=O)NCc1ccccc1 (racemic) | – | – | < 100 | > 300 | –

— ChEMBL document CHEMBL2146408, “Primary amino acid derivatives: compounds with anticonvulsant and neuropathic pain protection activities” (J Med Chem, 2011)
